Laboratory results from ChEMBL document CHEMBL4038317, “Discovery of a Benzamide Derivative That Protects Pancreatic β-Cells against Endoplasmic Reticulum Stress” (J Med Chem, 2017).
Calls of active or inactive are those of the source. The calls are words filed in the database; no cut-off is given here.

Target: T1, Cyclic AMP-dependent transcription factor ATF-6 alpha (Rattus norvegicus) (UniProt G3V909)
T1 sequence (whole entry): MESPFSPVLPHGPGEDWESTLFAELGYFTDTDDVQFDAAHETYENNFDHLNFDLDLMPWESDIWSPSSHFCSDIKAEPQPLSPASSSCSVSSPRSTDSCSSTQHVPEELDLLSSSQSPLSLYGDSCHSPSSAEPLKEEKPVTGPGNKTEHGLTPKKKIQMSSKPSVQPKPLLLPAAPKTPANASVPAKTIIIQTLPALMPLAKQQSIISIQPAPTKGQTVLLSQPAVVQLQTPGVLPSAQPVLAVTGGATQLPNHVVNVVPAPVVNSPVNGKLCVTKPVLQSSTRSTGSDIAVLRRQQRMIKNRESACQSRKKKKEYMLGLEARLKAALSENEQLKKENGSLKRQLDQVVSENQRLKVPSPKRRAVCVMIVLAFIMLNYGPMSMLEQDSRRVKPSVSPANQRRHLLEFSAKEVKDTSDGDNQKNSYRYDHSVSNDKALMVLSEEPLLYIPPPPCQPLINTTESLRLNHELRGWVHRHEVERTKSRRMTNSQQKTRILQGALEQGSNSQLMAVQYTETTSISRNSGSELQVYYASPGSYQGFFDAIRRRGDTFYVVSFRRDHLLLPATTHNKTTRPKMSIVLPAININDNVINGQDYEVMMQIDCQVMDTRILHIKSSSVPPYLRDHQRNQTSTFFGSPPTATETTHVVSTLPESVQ
Experiment: Inhibition of tunicamycin ER stress-induced ATF6 activation in rat INS-1 cells assessed as suppression of increase in […] mRNA levels up to 10 uM after 8 hrs by qRT-PCR analysis
Type: cell-based
In short: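 INS-1 cells, 4×10^5 per well, were exposed to tunicamycin 0.1 μg/mL with compound or DMSO for 8 h. qRT-PCR for ATF4, CHOP, Bip, GRP94, or spliced XBP1 using splicing-specific primers. Values were normalized to cyclophilin A by ΔΔCt and given as fold over untreated control. Triplicate wells, 3 independent experiments.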

inhibition: Active
SMILES: O=C(NCc1ccc(C(F)(F)F)cc1)c1cccc(CN2CCCCC2)c1
